Compound activity from PubChem BioAssay.
Shown are actives, neighbours in structure and some others; about 2.9% of the full set was active somewhere.
Vif imaging: blocks HIV Vif function; AID 602346; 0.35% of 340,000 active; HEK293T cells, Vif self-association by quenched fluorescence, imaging, 24 h; inhibition, % at 7.49 µM; in the data active = inhibition above about 50%, passing the limit was not always enough
PGC1a acetyl inh: modulators of PGC1a acetylation; U2OS PGC1a acetylation, AlphaScreen anti-acetyl-lysine; with virally co-expressed GCN5 acetyltransferase; inhibition, % at 15.6 µM; 0.17% of 350,000 active;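 active = every replicate shows inhibition of at least 40%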;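 note: 0% = neutral control wells and 100% = positive control wells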
Cneo AK release: Cryptococcus neoformans lysis via adenylate kinase release | C. neoformans lysis, adenylate kinase release luminescence, 4 h; normalised: neutral wells 0, clomiphene wells 100 | lysis activity, % at 15 µM | 0.2% of 360,000 active | AID 651654;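 active = mean lysis activity across replicates of at least 80%, whatever share of replicates individually reach that level; inactive = mean lysis activity below 80%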
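Schedule: static 4 h at 37 °C with compound, 1 h detection; system: C. neoformans cells; benchmarks: Clomiphene as positive control; buffer or medium: fresh YPD medium; measure: luminescence rise reflecting yeast cell lysis; measured by: luminescent adenylate kinase detection reagent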
PglD DTNB: inhibitors of Campylobacter jejuni PglD acetyltransferase | purified PglD enzyme, DTNB colorimetric CoA detection | inhibition, % at 12.5 µM | 0.098% of 360,000 active; in the data active = inhibition above about 16%, passing the limit was not always enough
Ecoli rRNA inh: inhibitors of bacterial rRNA selective over humanized ribosomes; GFP signal change (wild-type ribosome), % (no concentration beside the values); E. coli WT GFP vs humanized-ribosome RFP mutants, fluorescence, 24 h; hits give low values; DMSO median 0, no signal -100; 1.6% of 350,000 active;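 active = significant combined selectivity score with lowered wild-type GFP, culture density cut under 30%, mutant RFP and density less affected; inactive = any of these conditions unmet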
FGF22 binding: shifts melting point of recombinant human FGF22; Q9HCT0; recombinant FGF22 thermal shift, SYPRO orange fluorescence; percent of sucrose octasulfate shift, DMSO zero; activity (Tm shift, normalised), % at 9.99 µM; 1.5% of 340,000 active; AID 651658;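 active = mean Tm shift, scaled 0 neutral to 100 positive control, at about 1.3% or above, every replicate too, limit read from the data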
Target sequence (Q9HCT0 whole entry, looked up): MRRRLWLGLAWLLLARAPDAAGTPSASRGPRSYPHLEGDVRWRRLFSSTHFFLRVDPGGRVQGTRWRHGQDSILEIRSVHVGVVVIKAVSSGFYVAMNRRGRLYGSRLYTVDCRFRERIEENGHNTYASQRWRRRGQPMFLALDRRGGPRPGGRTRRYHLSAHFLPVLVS
Numbers without * were called inactive; / = no result shown.

SMILES	Vif imaging	PGC1a acetyl inh	Cneo AK release	PglD DTNB	Ecoli rRNA inh	FGF22 binding
COc1cc(OC)c(C(=O)/C=C/c2ccc(OCc3ccccc3)c(OC)c2)c(OC)c1	-18	36	2	-10	0	0
CN1C(=O)c2cc(NC(=O)C3CCCC3)ccc2OC[C@@H]2O[C@@H](CC(=O)O)CC[C@H]21	/	1	-4	2	1	0
CN(C)c1cccc(C(=O)NNC(=S)NC2CC3CCC2C3)c1 (stereo not drawn)	14	-1	4	-1	-24*	42
C=CCCCOc1ccc(C(=O)O)cc1	58*	5	3	-4	/	/
CCOP(=O)(OCC)c1nc(-c2ccc(Cl)cc2)oc1NCc1ccccc1	-8	/	/	/	-1	43*
C[C@H](CO)N1C[C@H](C)[C@H](CN(C)S(=O)(=O)c2ccc(Cl)cc2)Oc2ccc(NS(=O)(=O)c3ccc(Cl)cc3)cc2CC1=O	/	5	3	0	1	0
CCOc1ccccc1N(C(=O)c1ccccc1Cl)C1=NC(C)(C)CS1	-8	5	-2	/	-23*	0
CCNC(=S)N/N=C/c1sc(N2CCCCC2)nc1-c1cccs1	69*	/	/	/	/	/
CCc1c(C)nc2ncnn2c1NCCc1ccc(OC)cc1	/	-12	-1	4	-27*	0
S=C(NCCCN1CCOCC1)N1CCN(c2nc(-c3ccc(Cl)cc3)cs2)CC1	0	/	-6	4	-60	0
N#Cc1ccccc1CSc1nc2ccc(NC(=O)c3ccccc3C(=O)O)cc2s1	6	-3	/	/	-23*	0
CC(Oc1ccc2c(-c3ccccc3)cc(=O)oc2c1)C(=O)N[C@H](Cc1c[nH]c2ccccc12)C(=O)O (stereo partly drawn)	13	-4	0	-1	-24*	0
CCOc1ccc(S(=O)(=O)N2CCCCC2)cc1NC(=O)C1CCCC1	-2	17	0	0	8	43*
COc1ccccc1CNC(=O)COC(=O)Cc1c[nH]c2ccccc12	2	/	1	1	-4	0
Cc1cc(S(=O)(=O)N(Cc2ccc(F)cc2)CC2CCCO2)ccc1-n1cnnn1 (stereo not drawn)	-1	6	0	2	-21*	0
CCN(C(=O)CSc1nc2ccc([N+](=O)[O-])cc2s1)c1c(N)n(Cc2ccccc2)c(=O)[nH]c1=O	-1	-2	0	2	6	0
COc1cccc(NS(=O)(=O)c2cc3[nH]c(=O)c(=O)[nH]c3cc2C)c1	-9	-10	3	-4	10	0
C[C@H]1CCCCO[C@H](CN(C)S(=O)(=O)c2cn(C)cn2)[C@@H](C)CN([C@@H](C)CO)C(=O)c2cc(NS(=O)(=O)c3cn(C)cn3)ccc2O1	/	-4	0	0	2	0
O=C(Nc1ccc2c(c1)[C@H]1C[C@H](CC(=O)N3CCOCC3)O[C@@H](CO)[C@H]1O2)NC1CCCC1	/	-2	-9	3	4	0
O=C(C[C@@H]1CC[C@H]2NC[C@H](O)COC[C@@H]2O1)NCc1ccc(Oc2ccccc2)cc1	/	-3	2	3	2	0
Cc1noc(C)c1NC(=O)Nc1ccc2c(c1)CC(=O)N([C@H](C)CO)C[C@H](C)[C@@H](CN(C)C(=O)Nc1ccc3c(c1)OCO3)O2	/	15	50	0	4	0
CC1CCC(NC(=O)N(CCCl)N=O)CC1 (stereo not drawn)	59*	7	-1	6	-4	0
COCc1[nH]nc2c1C(c1ccc(F)cc1)N(c1ccc(OC)cc1)C2=O (stereo not drawn)	/	/	/	/	-12	43*
Cn1nnnc1SCc1nc2scc(-c3ccccc3)c2c(=O)[nH]1	-6	3	-1	3	-14	0
C[C@H](CO)N1C[C@H](C)[C@@H](CN(C)C(=O)Nc2ccc3c(c2)OCO3)Oc2c(NC(=O)Cc3cn(C)c4ccccc34)cccc2C1=O	/	/	/	/	-7	/
CC1OC(CC(=O)O)CC2=C1C(=O)c1c(O)cccc1C2=O (stereo not drawn)	11	75*	/	/	-44	0
CC(Oc1ccccc1F)C(=O)NNC(=O)CCS(=O)(=O)c1ccccc1Cl (stereo not drawn)	-14	1	1	7	5	0
